Reference: ChEMBL document CHEMBL5033991, “Targeting the FtsZ Allosteric Binding Site with a Novel Fluorescence Polarization Screen, Cytological and Structural Approaches for Antibacterial Discovery” (J Med Chem, 2021)
≈ marks a conversion by molar mass, not a printed value. Calls of active or inactive are those of the source. No cut-off for these calls is given here.

Key:
[1] = tested on: IMR-90; test: Cytotoxicity against human IMR-90 cells assessed as reduction in cell viability at MIC measured after 48 hrs by MTT assay; assay type: cell-based; conditions: imr-90, 48 h
[2] = molecular target: T1, Cell division protein FtsZ (Bacillus subtilis) (UniProt A5Z1V5); test: Binding affinity to Bacillus subtilis FtsZ assessed as decrease in fluorescence anisotropy values at 20 to 200 uM by fluorescence anisotropy analysis; conditions: dose 20-200 µM
T1 sequence (whole entry): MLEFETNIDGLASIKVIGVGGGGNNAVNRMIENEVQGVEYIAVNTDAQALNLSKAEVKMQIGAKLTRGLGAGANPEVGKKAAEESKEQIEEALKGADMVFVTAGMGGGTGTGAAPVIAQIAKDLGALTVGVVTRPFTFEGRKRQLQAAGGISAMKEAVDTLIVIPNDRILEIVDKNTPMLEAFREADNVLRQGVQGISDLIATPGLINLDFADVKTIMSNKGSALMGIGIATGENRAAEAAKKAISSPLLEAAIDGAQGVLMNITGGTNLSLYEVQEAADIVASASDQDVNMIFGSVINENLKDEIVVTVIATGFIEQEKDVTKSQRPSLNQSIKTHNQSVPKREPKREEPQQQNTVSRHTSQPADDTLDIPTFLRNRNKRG
Summary of the method: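 Screen: probe (S)-2 (3 μM) with glutaraldehyde-cross-linked BsFtsZ-GMPCPP polymers (8 μM binding sites), each compound at 20 and 200 μM; raw anisotropy compared with partially bound probe, free probe and DMSO vehicle controls (2%, 4%). Hits checked for total intensity changes and with replicates lacking FtsZ.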

[3] = molecular target: T1, Cell division protein FtsZ (Bacillus subtilis); test: Competitive binding affinity to Bacillus subtilis FtsZ at 10 uM in presence of PC190723 by fluorescence anisotropy analysis
Summary of the method: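 Probe (10 μM) in buffer mixed with unassembled BsFtsZ (10 μM), then GMPCPP (0.1 mM). Polymerization started with MgCl2 (10 mM), anisotropy read 5–10 min later. PC190723 (10 μM) then added to displace probe, with anisotropy read 5 min after. Measured at 25 °C in an L-format spectrofluorometer at each probe's excitation/emission maxima.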

[4] = tested on: Bacillus subtilis; test: Antimicrobial activity against Bacillus subtilis 168 assessed as inhibition of cell division incubated for 1.5 hrs by phase contrast microscopic analysis; assay type: functional
Summary of the method: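 B. subtilis 168 grown in cation-adjusted Mueller–Hinton broth at 37 °C to A600 0.1–0.2, then incubated with compound or DMSO vehicle. Cells observed by microscopy and cell lengths measured; division inhibition expressed as minimal division inhibitory concentration.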

[5] = molecular target: T1, Cell division protein FtsZ (Bacillus subtilis); test: Binding affinity to Bacillus subtilis FtsZ polymer assessed as dissociation constant by fluorescence anisotropy analysis
[6] = molecular target: T2, Cell division protein FtsZ (Bacillus subtilis, UniProt A5Z1V5); test: Displacement of free fluorescent probe from inter domain cleft of stabilized Bacillus subtilis FtsZ assessed as dissociation constant in presence of GMPCPP by fluorescence anisotropy analysis
T2 sequence (A5Z1V5 whole entry): T1 sequence (whole entry)
Summary of the method: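 BsFtsZ polymers assembled in HEPES buffer pH 6.8 with 10 mM MgCl2 and GMPCPP, cross-linked with 0.15% glutaraldehyde, quenched with NaBH4. Competitor titrated into 7–8 μM polymers plus (S)-2 (3 μM) or 2–3 μM polymers plus (R)-5 (3 μM), 0.1 mM GMPCPP, 25 °C. Initial probe bound fraction 0.4–0.5; KD numerically fitted by competition model; mean ± SEM.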

[7] = tested on: Bacillus subtilis; test: Inhibition of Bacillus subtilis cell division assessed as induction of filamentous phenotype at 25 to 100 uM incubated for 1.5 hrs by fluorescence microscopic analysis; assay type: functional, organism-based; conditions: dose 25-100 µM
Summary of the method: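 B. subtilis grown in cation-adjusted Mueller–Hinton broth to A600 0.1–0.2, then treated 1.5 h with fluorescent benzamide probe. Cells imaged by fluorescence microscopy using the probe's own fluorescence; filamentous phenotype scored as division inhibition.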

[8] = tested on: Bacillus subtilis; test: Inhibition of Bacillus subtilis 168 cell division at 0.75 mM measured after 3 hrs by phase-contrast microscopic analysis; assay type: functional, organism-based
Summary of the method: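 B. subtilis 168 grown in CAMHB at 37 °C to A600 0.1–0.2, exposed 3 h to compound or DMSO; cell lengths measured from phase-contrast images (n ≥ 30 cells).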

[9] = molecular target: T1, Cell division protein FtsZ (Bacillus subtilis); test: Inhibition of GFP-tagged FtsZ in Bacillus subtilis SU570 assessed as induction of irregular shaped z-ring formation at 0.2 uM incubated for 1.5 hrs; conditions: dose 200.0 µM, in the assay text read “0.2 mM” for “0.2 uM”
Summary of the method: (§1)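 B. subtilis SU570 expressing FtsZ-GFP grown in cation-adjusted Mueller–Hinton broth at 30 °C to A600 0.1–0.2, then grown 1.5 h with compound or DMSO vehicle. FtsZ-GFP localization (Z-rings, foci) assessed by fluorescence microscopy.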

[10] = molecular target: T1, Cell division protein FtsZ (Bacillus subtilis); test: Inhibition of GFP-tagged FtsZ in Bacillus subtilis SU570 assessed as delocalization into punctate foci at 0.2 uM incubated for 1.5 hrs; conditions: dose 200.0 µM, in the assay text read “0.2 mM” for “0.2 uM”; summary of the method: as §1
[11] = molecular target: T1, Cell division protein FtsZ (Bacillus subtilis); test: Induction of Bacillus subtilis FtsZ polymerization at 0.1 mM measured after 5 to 10 mins by fluorescence anisotropy analysis; conditions: time 5-10 min
[12] = tested on: Staphylococcus epidermidis; test: Antimicrobial activity against Staphylococcus epidermidis assessed as inhibition of bacterial growth by CLSI based broth macrodilution method; assay type: functional
Summary of the method: (§2)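 Cells grown in cation-adjusted Mueller–Hinton broth at 37 °C to A600 0.1–0.2, then exposed to compound or DMSO vehicle. MIC by broth macrodilution as the lowest concentration inhibiting growth.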

[13] = tested on: Staphylococcus haemolyticus; test: Antimicrobial activity against Staphylococcus haemolyticus assessed as inhibition of bacterial growth by CLSI based broth macrodilution method; assay type: functional; summary of the method: as §2

NC(=O)c1c(F)ccc(OCc2cccc(Cl)c2)c1F
Activity [1]: Non-Toxic

O=C(O)CCN(Cc1ccccc1)Cc1cccc(Sc2ccccc2)c1
Activity [2]: inactive

CCCC(COc1ccc(F)c(C(N)=O)c1F)Nc1ccc([N+](=O)[O-])c2nonc12 (centres undefined)
Activity [3]: Active

NC(c1cccc(OCc2cccc(Cl)c2)c1)C(F)(F)F (centres undefined)
MIC [4]: 250 µM (≈ 78.9 µg/mL)

NC(=O)c1c(F)ccc(OCc2nc3cc(Cl)cnc3s2)c1F
Activity [5]: < 0.1 µM | Kd [6]: < 100 nM

NC(=O)c1ccc(NCc2cccc(Cl)c2)cc1
Activity [2]: inactive

CCN(CC)CCNc1nc(/C=C/c2ccc(Cl)cc2)nc2cc3ccccc3cc12
Activity [2]: inactive

O=C(O)C(=O)c1cn(Cc2ccccc2)c2ccc(-c3ccc(OC(F)(F)F)cc3)cc12
Activity [2]: inactive

CCC[C@H](COc1ccc(F)c(C(N)=O)c1F)Nc1cccc(C(F)(F)F)c1
Activity [1]: Non-Toxic

NC(=O)c1c(F)ccc(OCCNc2ccc([N+](=O)[O-])c3nonc23)c1F
Activity [3]: Active

CCC[C@H](CNc1ccc([N+](=O)[O-])c2nonc12)Oc1ccc(F)c(C(N)=O)c1F
inhibition [7]: inactive

CN(Cc1cccc(Cl)c1)c1cccc(C(N)=O)c1
inhibition [8]: Active | inhibition [9]: Active | inhibition [10]: Active | Activity [2]: inactive

NC(=O)c1c(F)ccc(OCc2cccc(C(F)(F)F)c2)c1F
Activity [1]: Non-Toxic

CCC[C@H](COc1ccc(F)c(C(N)=O)c1F)Nc1ccc([N+](=O)[O-])c2nonc12
inhibition [7]: Active

CN(Cc1cccc(Cl)c1)c1ccc(C(N)=O)cc1
Activity [2]: inactive

CCCCCCCCC(CNc1ccc([N+](=O)[O-])c2nonc12)Oc1ccc(F)c(C(N)=O)c1F (centres undefined)
Activity [3]: inactive

Clc1cccc(COc2cccc(-c3ncc[nH]3)c2)c1
MIC [4]: 50 µM (≈ 14.2 µg/mL)

Oc1ccc(/C=C/c2cc(O)cc(O)c2)cc1
Activity [2]: inactive

Nc1nc2c(ncn2[C@@H]2O[C@H](CO[P@@](=O)(O)C[P@@](=O)(O)OP(=O)(O)O)[C@@H](O)[C@H]2O)c(=O)[nH]1
Activity [11]: Active

NC(=O)c1cccc(NCc2cccc(Cl)c2)c1
Activity [2]: inactive

FC(F)(F)c1cccc(COc2cccc(-c3ncc[nH]3)c2)c1
MIC [4]: 50 µM (≈ 15.9 µg/mL)

NC(=O)c1c(F)ccc(OCCNc2cccc(C(F)(F)F)c2)c1F
Activity [1]: Non-Toxic

CCCC(CNc1ccc([N+](=O)[O-])c2nonc12)Oc1ccc(F)c(C(N)=O)c1F (centres undefined)
Activity [3]: Active

O=C(Oc1cc(OC(=O)c2cc(O)cc(O)c2)c2ccccc2c1)c1ccc(O)c(O)c1
Activity [2]: Active

CCCCCC(CNc1ccc([N+](=O)[O-])c2nonc12)Oc1ccc(F)c(C(N)=O)c1F (centres undefined)
Activity [3]: inactive

CCC[C@@H](CNc1ccc([N+](=O)[O-])c2nonc12)Oc1ccc(F)c(C(N)=O)c1F
inhibition [7]: Active

CCCC(COc1ccc(F)c(C(N)=O)c1F)Nc1cccc(C(F)(F)F)c1 (racemic)
MIC [12]: 50 µM (≈ 20.1 µg/mL) | MIC [13]: 50 µM (≈ 20.1 µg/mL)

CCC[C@@H](COc1ccc(F)c(C(N)=O)c1F)Nc1ccc([N+](=O)[O-])c2nonc12
inhibition [7]: Active

CC1=CC(=O)c2c(O)cccc2C1=O
Activity [2]: inactive
